Assay results published in PubChem BioAssay AID624466 (The Scripps Research Institute Molecular Screening Center, 2012).
Among all 360,000 compounds or so, about 5,400 (1.5%) were called active.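 How the source made its calls: active means inhibition above a per-plate cutoff, the mean inhibition of test compounds on that plate plus 3 SD (cut at about 49% in these data); inactive means the rest.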 Only a selection was taken, and actives are over-represented in it overall. Where a SMILES comes first, the peptide text is derived from it. The star is where a group is joined. Bz = O=C(c1ccccc1)*

Target: Trace amine-associated receptor 1 (Homo sapiens) (UniProt Q96RJ0)
Assay: human TAAR1 antagonists, primary screen, Fluo-8 calcium fluorescence, CHO RD-HGA16 cells (AID 624466);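 further: 0% = DMSO plus EC80 beta-PEA response and 100% = DMSO alone without agonist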
Conditions: CHO RD-HGA16 TAAR1, Fluo-8 calcium fluorescence, antagonist; at 3 µM; active compounds read high
In short: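 System: RD-HGA16 CHO cells with stable hTAAR1 and Gα16 | Probe or stimulus: EC80 β-phenethylamine stimulus | Dosing: 3 µM, single point | Times: Dye loading 75 min at 37 °C, then 30 min room temperature | Measured by: Fluo-8 calcium-sensitive fluorescence | Read-out basis: % inhibition of agonist calcium response | Replicates: n of 1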

Chain of Trace amine-associated receptor 1 (Homo sapiens) (Q96RJ0 whole entry, looked up): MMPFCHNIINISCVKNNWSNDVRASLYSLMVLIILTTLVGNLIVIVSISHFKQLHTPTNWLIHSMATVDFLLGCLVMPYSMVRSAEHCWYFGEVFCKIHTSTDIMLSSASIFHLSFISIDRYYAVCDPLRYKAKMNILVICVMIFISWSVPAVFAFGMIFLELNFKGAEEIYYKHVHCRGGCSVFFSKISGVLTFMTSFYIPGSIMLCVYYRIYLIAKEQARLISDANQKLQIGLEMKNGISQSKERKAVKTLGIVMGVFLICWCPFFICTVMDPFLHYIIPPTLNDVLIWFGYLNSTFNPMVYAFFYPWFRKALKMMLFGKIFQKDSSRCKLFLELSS

SMILES	inhibition
O=C(Nc1cccc(NC(=O)N2CCN(c3ccccc3)CC2)c1)N1CCN(c2ccccc2)CC1	53.4% (active)
COc1ccc(CCNC2=C(Cl)C(=O)N(Cc3ccccc3)C2=O)cc1OC	63% (active)
CC(C)CN1C(=O)CN(S(C)(=O)=O)CC1(C)C(=O)NCc1ccccc1 (configuration not stated)	-16.9% (inactive)
Cc1ccc2c(c1)N(CC(=O)NCCc1ccc(Cl)cc1)C(=O)c1cccnc1O2	64.2% (active)
O=C(/C=C/c1ccco1)Nc1ccc(Oc2ccccc2)cc1	52.3% (active)
CCCC[C@@H]1CN=C(N)N1CCc1cc(C(F)(F)F)cc(C(F)(F)F)c1	0.75% (inactive)
COC(=O)Cc1nnn2c1[C@H](C)[C@H](c1ccccc1[N+](=O)[O-])OCC2	51.6% (active)
CCCCN(C(=O)c1cccc(N2C(=O)c3ccccc3C2=O)c1)c1c(N)n(CCCC)c(=O)[nH]c1=O	5.52% (inactive)
Nc1nc2c(ncn2[C@@H]2O[C@H](C(=O)N[C@@H](Cc3ccccc3)C(=O)NCc3ccccc3)[C@@H](O)[C@H]2O)c(=O)[nH]1	-6.97% (inactive)
COc1ccc(OCC(O)CNC(=O)Nc2ccc(Cl)cc2)cc1 (configuration not stated)	12.9% (inactive)
COCOCCn1cc(CN2CCS(=O)(=O)N(Cc3ccc(-c4ccc(OC)cc4)cc3)C(CC(C)C)C2=O)nn1 (configuration not stated)	54.1% (active)
O=C(CSc1nc(-c2ccco2)cc(C(F)(F)F)n1)N1CCc2ccccc2C1	-4.26% (inactive)
COc1ccc(NC(=O)CCS(=O)(=O)c2cc3c(cc2Cl)NC(=O)CO3)cc1OC	-9.29% (inactive)
Clc1ccc(Nc2ncnc3c2nnn3Cc2ccccc2)cc1	59.2% (active)
CC(C)CNC(=S)Nc1ccc(F)cc1	5.98% (inactive)
COc1ccc(C(=O)NC(=S)NNC(=O)CCc2ccccc2)cc1	66.2% (active)
Cc1cc(Cl)ccc1OCCCC(=O)NCc1ccccn1	2.84% (inactive)
C#CCN([C@@H](C)C(=O)OCC)S(=O)(=O)c1ccc(Br)cc1F	15% (inactive)
O=C(NNS(=O)(=O)c1ccc(F)cc1)C1CCCCC1	-20.9% (inactive)
CCN(CC)Cc1c(C(=O)N/N=C/c2cccc(OCc3ccc(F)cc3)c2)nnn1-c1nonc1N	-24.4% (inactive)
COC(=O)[C@]12C[C@H](CC(=O)NCc3ccccc3)C(=O)N(CCC3=CCCCC3)C1=C[C@H](C(C)(C)C)O[C@@H]2C	-44.8% (inactive)

SMILES	inhibition
CCCCC[C@H](C)N1C[C@@H](COCc2ccccc2)Oc2cc(N3CC[C@@H](N(C)C)C3)ccc2S1(=O)=O	-6.02% (inactive)
O=C1NC[C@H](Cc2ccc(O)cc2)N(C[C@@H]2CCCN2C[C@H](Cc2ccccc2)N2C[C@H](Cc3ccccc3)N(CC3CCCCC3)C(=O)C2=O)C1=O	-20.1% (inactive)
CCCOc1ccc(F)cc1-c1cc(C(=O)Nc2ccc(F)c(Cl)c2)[nH]n1	38.5% (inactive)
Cc1ccc(SCC(=O)Nc2ccc3c(c2)OCCO3)cc1	-11.4% (inactive)
Cc1cccc2[nH]c(CN(C)C(=O)C3CCC(=O)N(CCc4ccccc4)C3)nc12 (configuration not stated)	-20.8% (inactive)
CC(=O)OCC1(O)CC23CCC4c5ccoc5CCC4(C)C2CCC1C3 (configuration not stated)	13.6% (inactive)
COc1ccc(N2c3ccccc3CN(Cc3ccccc3)[C@@H](C)[C@H]2Cc2ccc(-c3ccccc3)cc2)cc1	-11.9% (inactive)
Cc1ccc(CC2CC(=O)N(c3cc(C)ccc3C)C2=O)cc1 (configuration not stated)	-18.2% (inactive)
CCc1ccccc1OCC(=O)Nc1ccc(C)c(S(=O)(=O)N2CCCCCC2)c1	53.6% (active)
O=CN1CCN(C(=O)c2ccc(Br)o2)CC1	-11.1% (inactive)
CN=C(NC#N)NCCSCc1nc[nH]c1C	-15.6% (inactive)
COc1ccc2[nH]c3c(c2c1)CCN1C(=O)C(CC(=O)NCCc2ccccn2)C[C@H](C(=O)N2CCOCC2)[C@@]31C (some centres not stated)	3.09% (inactive)
COc1ccc(CNC(=O)COC(=O)c2sccc2C)cc1OC	-9.87% (inactive)
CC(=O)C[C@@H](O)CC(=O)[C@H]1OC(=O)CCCCCCc2ccccc21	6.02% (inactive)
COc1ccc(S(=O)(=O)N2CCCCCC2)cc1C(=O)N(C)Cc1cccc(OC)c1OC	3.09% (inactive)
C[C@H](NC(=O)c1nc[nH]c1C(=O)N[C@@H](C)C(=O)OC(C)(C)C)C(=O)OC(C)(C)C	0.46% (inactive)
Cc1ccc(C)c(NS(=O)(=O)c2c(C)[nH]c(C)c2C(=O)N2CCCCC2)c1	-30.8% (inactive)
Cc1ccc(NC(=O)COc2coc(CN3CCc4ccccc4C3)cc2=O)cc1Cl	-6.95% (inactive)
CCCCn1nc(C(=O)Nc2ccc(S(=O)(=O)Nc3ncccn3)cc2)c2ccccc2c1=O	-40.3% (inactive)
CCCCCCc1cc2cc(-c3nnc(-c4cccc(OC)c4)o3)c(=O)oc2cc1O	15.5% (inactive)
CCOC(=O)c1c(NC(=O)C2(C)Cc3ccccc3C(=O)O2)sc2c1CCCC2 (configuration not stated)	-23.7% (inactive)

SMILES	inhibition
Cc1ccc2nc(-c3ccncc3)cc(C(=O)Nc3ccc(OC(F)F)cc3)c2c1	-4.36% (inactive)
O=C(NC(Cc1ccccc1)C(=O)N1CCCC1C(=O)O)c1ccccc1 (stereo not drawn) (Bz-Phe-Pro-OH; configuration not given here)	-24.6% (inactive)
Cc1ncc([N+](=O)[O-])n1CCOC(=O)c1ccc(Br)cc1	11.2% (inactive)
O=C(c1ccc(O)cc1)c1ccc(C(=O)O)c(C(=O)O)c1	17.8% (inactive)
Cc1cc(C)c(S(=O)(=O)NN=C2c3ccccc3[C@H]3Cc4csc[n+]4[C@@H]23)c(C)c1	6.84% (inactive)
COc1ccc(C(=O)Nc2cccc(NC(=O)c3ccc(OC)cc3OC)n2)c(OC)c1	64.8% (active)
COc1ccc(N(CC(=O)N/N=C/c2cccc3c2OCCO3)S(=O)(=O)c2ccc(NC(C)=O)cc2)cc1	29.3% (inactive)
COc1ccc(CCNC(=O)C(=O)NCC2OCCN2S(=O)(=O)c2ccc(F)cc2)cc1OC (configuration not stated)	-12% (inactive)
COc1ccccc1CNC(=O)c1ccc(CS(=O)(=O)c2ccccc2)o1	26.5% (inactive)
COc1ccc(Cl)cc1NC(=O)CN(C)C(=O)c1cn(-c2ccccc2)nc1-c1cccs1	12.7% (inactive)
Cc1cccc(C)c1NC(=O)COC(=O)c1c(C)nn(-c2ccccc2)c1C	-6.4% (inactive)
Nc1c(NCCc2ccccc2)c2ccccc2oc1=O	66.7% (active)
O=C(Nc1ccccc1)c1nnsc1S(=O)(=O)c1ccc(Cl)cc1	59.8% (active)
Cc1cc(C)n2c(NCc3ccccc3)c(CC(C)C)nc2n1	-31.3% (inactive)
Cc1nn(-c2ccccc2)c(C)c1NC(=O)CCl	-8.39% (inactive)
NS(=O)(=O)c1ccc(CCNC(=O)c2ccc(Cl)c(S(=O)(=O)N3CCCCCC3)c2)cc1	48.9% (active)
O=C(COC(=O)Cc1c[nH]c2ccccc12)NCCc1ccccc1	-12.2% (inactive)
COc1ccc(/C=C/C(=O)OCC(=O)NC2CCCCCC2)cc1OC	-27.2% (inactive)
Cc1ccc(-c2c(N)nc3ncccn23)cc1	-8.72% (inactive)
CC1=NOC(=O)/C1=C\c1ccccc1	-15% (inactive)
CCNC(=O)c1cc2c(c(-c3cccc(-c4cncnc4)c3)n1)[C@H](CCO)N(C(C)=O)C2	-0.11% (inactive)

SMILES	inhibition
CSc1nc(-c2ccccc2)nc(C(Cl)Cl)n1	58.9% (active)
N/C(=N\c1nc2ccccc2o1)NC(=O)C(Cc1ccccc1)N1C(=O)c2ccccc2C1=O (configuration not stated)	49% (active)
CC(C)CNc1cccc2c1S(=O)(=O)N[C@H](C)CO2	9.62% (inactive)
CC(C)c1c(C(=O)N/N=C/c2ccccc2C(=O)O)nnn1-c1nonc1N	-11.8% (inactive)
CC(C)C[C@@H]1Cc2[nH][nH]c(=O)c2[C@H](CCc2ccccc2)O1	-21.2% (inactive)
O=C(COc1ccc(Cl)cc1)Nc1ccccc1CO	4.17% (inactive)
CSc1ncnc2c1ncn2CCCNCC1CCCCC1	-17.2% (inactive)
CN1CCN(c2ccc3c(c2)OC[C@H](Cc2ccccc2)NS3(=O)=O)CC1	-0.38% (inactive)
O=C(COC(=O)CCCSc1nc2ccccc2[nH]1)Nc1ccc(Oc2ccccc2)cc1	67.1% (active)
Cc1ccc(O)c(NC(=S)NC(=O)COc2ccc(Br)cc2)c1	98.5% (active)
CCN(CC)c1ccc(NC(=O)c2ccc(Cl)nc2)cc1	6.5% (inactive)
O=C(NCCN1CCOCC1)/C(=C/c1ccc(F)cc1)NC(=O)c1ccccc1	1.45% (inactive)
CCCCNc1cccc2c1S(=O)(=O)N[C@@H](C)CO2	4.47% (inactive)
Cc1ccc(C(=O)Nc2ccc(C)c(S(=O)(=O)N(C)C)c2)s1	11.3% (inactive)
O=C1N[C@@H](c2ccccc2)COC(=O)[C@H](Cc2ccc(F)cc2)C/C=C\C[C@@H]1CC(=O)N(CCO)Cc1ccccc1	42.8% (inactive)
C=CC[C@@H](CC(=O)N[C@H](CO)Cc1ccccc1)C(=O)N[C@@H](COC(=O)[C@@H](CC=C)Cc1ccc(F)cc1)Cc1c[nH]c2ccccc12	9.92% (inactive)
S=C(Nc1cccc(Br)c1)N1CCn2cccc2C1c1cccnc1 (configuration not stated)	-5.72% (inactive)
COc1ccc(-c2cc(C(F)(F)F)nc(SCCC(=O)NCc3ccco3)n2)cc1	-2.48% (inactive)
CC[C@@H]1CC2=C(C(=O)OC(C)(C)O2)[C@@H](CC)O1	7.78% (inactive)
